# FXN GAA850 act – frataxin GAA850 promoter activation; AID 540364; HEK293 lucGAA850 FXN promoter luciferase reporter, 24 h; percent of 10 µM SAHA response; activation, % at 6 µM; 0.56% of 360,000 active;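 active = activation above the average of all compounds screened plus 3 SD, cutoff fixed separately per campaign, cut at about 7.5% in these data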;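 note: 0% = DMSO wells and 100% = 10 µM SAHA wells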
# AHR act – activates the human aryl hydrocarbon receptor; AHR-responsive luciferase reporter cells, luminescence; 2.5% of 320,000 active; AID 2796; activation, % at 5 µM; P35869; in the data active = activation above about 47%;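 note: 0% = vehicle wells and 100% = reference agonist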
# STAT3 activator – STAT3 signaling activation; 0.91% of 190,000 active; activation (% of control), % at 5.6 µM; U3A cells, IL-6 STAT3-luciferase reporter, luminescence; 100% = signal with IL-6 EC80 alone;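 active = activation above the screen-wide mean of compound activation plus 3 SD, cut at about 130% in these data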;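 note: 0% = background luminescence of wells with medium and substrate only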
#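 Assay system – human STAT1-deficient U3A cells with stable STAT3-luciferase reporter · Also added – IL-6 (33 ng/mL) · Schedule – compound 1 h, then IL-6 6 h at 37 °C · Technique – reporter luminescence signal · Evaluation – % activation versus median of IL-6-stimulated wells · Benchmarks – IL-6-only wells as 100% reference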
# ABCB6 inh 2 – human ABCB6 transporter inhibition; K562-ABCB6 porphyrin accumulation, flow cytometry, 1 h; active compounds read low; fluorescence ratio to DMSO, % at 10 µM; 0.19% of 360,000 active; AID 602162;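 active = fluorescence ratio to DMSO below 75%, the collection mean minus 3 SD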;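 note: signal is porphyrin accumulated inside mitochondria; 100% equals median channel fluorescence of DMSO control wells; lower ratio means ABCB6 inhibition with less porphyrin fluorescence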
# Target sequence (Q9NP58 whole entry, looked up): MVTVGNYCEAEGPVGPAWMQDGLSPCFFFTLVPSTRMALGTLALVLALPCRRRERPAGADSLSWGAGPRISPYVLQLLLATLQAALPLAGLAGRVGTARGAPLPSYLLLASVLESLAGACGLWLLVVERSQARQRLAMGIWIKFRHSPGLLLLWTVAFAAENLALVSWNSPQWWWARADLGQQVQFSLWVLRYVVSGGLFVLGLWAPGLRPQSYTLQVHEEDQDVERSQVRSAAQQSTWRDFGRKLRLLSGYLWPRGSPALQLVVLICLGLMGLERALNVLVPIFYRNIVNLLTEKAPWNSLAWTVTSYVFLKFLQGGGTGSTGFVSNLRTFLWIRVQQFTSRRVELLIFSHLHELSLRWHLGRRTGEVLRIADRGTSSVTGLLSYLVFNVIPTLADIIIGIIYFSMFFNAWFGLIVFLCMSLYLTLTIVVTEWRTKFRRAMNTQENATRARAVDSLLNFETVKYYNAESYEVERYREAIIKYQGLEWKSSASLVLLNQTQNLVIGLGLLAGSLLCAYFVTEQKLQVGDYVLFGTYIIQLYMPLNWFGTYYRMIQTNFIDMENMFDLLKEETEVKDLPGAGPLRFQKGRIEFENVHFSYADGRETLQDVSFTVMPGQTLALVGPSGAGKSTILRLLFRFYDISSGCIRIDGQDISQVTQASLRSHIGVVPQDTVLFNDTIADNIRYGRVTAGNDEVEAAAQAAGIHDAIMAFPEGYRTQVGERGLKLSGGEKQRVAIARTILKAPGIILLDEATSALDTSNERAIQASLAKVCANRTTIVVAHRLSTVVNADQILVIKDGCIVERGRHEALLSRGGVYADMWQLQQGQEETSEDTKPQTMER
# The depositor's hits bear a star; x = no result shown. Hits are enriched below; roughly 3.3% of the tested compounds scored in any of these assays.
SMILES,FXN GAA850 act,AHR act,STAT3 activator,ABCB6 inh 2
O=C(NNC(=S)NCc1ccccc1)c1cccnc1,0,0,x,91
CN(C(=O)c1ccc(NC(=O)C2CCCN(C(=O)OC(C)(C)C)C2)cc1)C1CCCCC1 (stereo not drawn),-1,2,x,96
CCN(CC)C(=O)c1cccc(-c2csc(C(C)(NC(C)=O)c3ccc(OC)cc3)n2)c1 (stereo not drawn),1,x,x,96
COc1ccc2c(c1)OC[C@H]1[C@@H]2N2C(=O)CNC(=O)[C@@]2(C)[C@H]1c1ccccc1,0,0,x,95
NC(=O)Cn1cc(C(=O)COc2ccccc2)c2ccccc21,x,75*,101,x
C/C(=N\Nc1nc2c(s1)CCCC2)c1ccccc1,0,21,184*,94
COc1cccc2sc(NNC(=O)COc3ccccc3)nc12,0,51*,100,99
CCCCn1c(N)c(N(CCC(C)C)C(=O)c2ccc3c(c2)OCO3)c(=O)[nH]c1=O,0,1,x,99
Cc1cc2oc(C(=O)NCCc3ccc(S(N)(=O)=O)cc3)c(C)c2cc1C,-1,-1,99,94
O=C(Nc1ccccc1)c1cc2ccc3ccccc3c2s1,2,69*,x,101
Cc1ccc(C(=O)Nc2nccc(-c3cccs3)n2)cc1,3,71*,83,91
CCOc1ccccc1NC(=O)Nc1ccc(Cl)cc1,1,53*,88,101
Cc1cccc(Nc2nc(-c3ccc(O)c(O)c3)cs2)n1,5,2,x,99
O=C(Nc1c2c(nn1-c1ccc(Cl)cc1)CS(=O)(=O)C2)c1ccccc1,1,0,x,99
Fc1ccccc1-c1csc(=Nc2cccnc2)n1CCCn1ccnc1,-3,70*,100,96
O=C(N/N=C/c1cccc([N+](=O)[O-])c1)c1cc(-c2ccc3c4c(cccc24)CC3)n[nH]1,1,51*,103,101
CC1(C(=O)NS(=O)(=O)c2cccc(Cl)c2)CCN1C(=O)Cc1ccc(Cl)cc1Cl (stereo not drawn),-2,x,x,95
CCn1cnc2c(NCCc3cccnc3)nc(C#N)nc21,1,71*,x,95
O=c1cc(CN2CCc3ccccc32)nc2sccn12,0,28,134*,95
CC(=O)Nc1sc(N/N=C\c2ccc(O)cc2)nc1-c1cccs1,3,10,x,98
CCOC(=O)c1sc(N/N=C/c2cccc(C)c2)nc1C,2,98*,93,100
CCN1CCN(CCC(=O)Nc2ccc(Br)c(C)c2)CC1,1,1,x,105
COc1ccccc1C1CC(c2ccc(Br)cc2)=NN1C(=O)c1cccnc1 (stereo not drawn),-3,63*,113,98
C=CCSc1nc(N)c(C(=O)Nc2ccccc2OC)cc1C(=O)Nc1ccccc1,2,75*,106,90
CC1Nc2ncnc(N3CCN(c4ccccn4)CC3)c2N(Cc2ccccc2)C1=O (stereo not drawn),0,12,x,106
SMILES,FXN GAA850 act,AHR act,STAT3 activator,ABCB6 inh 2
COC(=O)c1ccc(COC(=O)CNC(=O)c2ccco2)cc1,0,0,102,88
COc1ccc(C2c3[nH]c4ccccc4c3CCN2Cc2ccoc2)c(F)c1 (stereo not drawn),-2,47*,118,102
Cn1c(Cl)c(C(=O)Nc2ccc(Cl)cc2)c2ccccc21,0,57*,155*,94
Cc1nn2c(nc(N3CCOCC3)c3ccccc32)c1C=C(C#N)C#N,3,4,101,98
CC1CCc2c(sc3ncnc(NCCCOC(C)C)c23)C1 (stereo not drawn),2,61*,101,88
O=C(c1ccccc1[N+](=O)[O-])n1cnc2ccccc21,1,41,91,106
CCOC(=O)c1c2n(c3ccc(OC(C)=O)cc13)CCC2,0,48*,88,97
COc1nnc(-c2ccc(N3CCCCC3)c(NC(=O)C3CCCCC3)c2)c2ccccc12,1,-1,103,95
CCOc1ccc(C2C=C(c3ccc(C)cc3)Nc3nnnn32)cc1 (stereo not drawn),1,5,95,95
Nc1nc(N)c2ncn(C3C=CC(CO)C3)c2n1 (stereo not drawn),x,x,x,89
COc1ccccc1NC(=O)c1ccc(NC(=O)COC(=O)c2cncc(Br)c2)cc1,0,50*,x,93
Cc1ccc(NC(=O)N2CCc3ccccc3C2)cc1C,1,x,x,103
Cc1cc(NC(=O)c2cc(S(=O)(=O)N3CCCCC3)ccc2C)no1,-1,2,x,107
Cc1sc(NC(=S)NC(=O)C2CCCCC2)c(C(N)=O)c1C,-1,56*,106,95
O=C(NCc1cccnc1)c1cnc2n(c1=O)CCS2,2,13,107,99
CCOc1ccc(NC(=S)Nc2cc(-c3ccccc3)[nH]n2)cc1,2,78*,108,102

# Screening data (PubChem)
